Assay [1] is described as follows: Toxicity day survivors expressed as number of animals that survived to day five/ number of test animals under control group A at a dose of 100 mg/kg; 6 survived out of 6. The class given is functional, Mus musculus.
Assay [2] can be described thus: Antileukemic activity against Murine P388 lymphocytic leukemia, body weight difference of the test animals compared to control group A animals at a dose of 50 mg/kg. The assay is classed as functional, Mus musculus. On the set-up: unit not given here. Put shortly: (§1)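 CD2F1 mice implanted intraperitoneally with ascitic fluid carrying ca. 1×10^6 P388 cells, under the NCI protocol. Dosing was intraperitoneal, starting 24 h after inoculation, then every 24 h for five doses in total. The body weight difference of treated mice is taken against untreated controls. Toxicity day survivors are the mice alive at day five out of those tested.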

The nature of assay [3]: Toxicity day survivors expressed as number of animals that survived to day five/ number of test animals under control group A at a dose of 200 mg/kg; 6 survived out of 6. The assay is classed as functional, Mus musculus.
Assay [4] in a line: Antileukemic activity against Murine P388 lymphocytic leukemia, body weight difference of the test animals compared to control group A animals at a dose of 400 mg/kg. The assay is classed as functional, Mus musculus. Put shortly:
as §1

Assay [5] in a line: Antileukemic activity against Murine P388 lymphocytic leukemia, body weight difference of the test animals compared to control group A animals at a dose of 100 mg/kg. The assay is classed as functional, Mus musculus. The arrangement: unit not given here. Put shortly: as §1
A short description of assay [6]: Percent increase in life span of test animals compared to untreated tumor-bearing control group A animals at a dose of 200 mg/kg. The assay is classed as functional. To be noted: Mus musculus.
The nature of assay [7]: Toxicity day survivors expressed as number of animals that survived to day five/ number of test animals under control group A at a dose of 400 mg/kg; 3 survived out of 6. The assay is classed as functional, Mus musculus.
Assay [8] in a line: Antileukemic activity against Murine P388 lymphocytic leukemia, body weight difference of the test animals compared to control group A animals at a dose of 200 mg/kg. The class given is functional, Mus musculus. A digest of the protocol: as §1
A short description of assay [9]: Toxicity day survivors expressed as number of animals that survived to day five/ number of test animals under control group A at a dose of 50 mg/kg; 6 survived out of 6. The assay is classed as functional, Mus musculus.
The nature of assay [10]: Antileukemic activity against Murine P388 lymphocytic leukemia, body weight difference of the test animals compared to control group A animals at a dose of 25 mg/kg. The class given is functional, Mus musculus. On the set-up: unit not given here. Put shortly:
as §1

A short description of assay [11]: Toxicity day survivors expressed as number of animals that survived to day five/ number of test animals under control group A at a dose of 25 mg/kg; 6 survived out of 6. The class given is functional, Mus musculus.
A short description of assay [12]: Percent increase in life span of test animals compared to untreated tumor-bearing control group A animals at a dose of 50 mg/kg. The assay is classed as functional. To be noted: Mus musculus.
The test system of assay [13] is P388. Kind of assay: Log cell population relative to cell population at the beginning of treatment compared to control group A at a dose of 100 mg/kg. The class given is functional, Mus musculus.
Assay [14] relates to P388. Kind of assay: Log cell population relative to cell population at the beginning of treatment compared to control group A at a dose of 50 mg/kg. The assay is classed as functional, Mus musculus.
Assay [15] deals with P388. Nature of the assay: Log cell population relative to cell population at the beginning of treatment compared to control group A at a dose of 200 mg/kg. The assay is classed as functional, Mus musculus.
A short description of assay [16]: Percent increase in life span of test animals compared to untreated tumor-bearing control group A animals at a dose of 100 mg/kg. The assay is classed as functional. To be noted: Mus musculus.
Assay [17] is described as follows: Toxicity day survivors expressed as number of animals that survived to day five/ number of test animals under control group B at a dose of 12.5 mg/kg; […] out of 6. The assay is classed as functional, Mus musculus.
Assay [18] can be described thus: Toxicity day survivors expressed as number of animals that survived to day five/ number of test animals under control group B at a dose of 100 mg/kg; 1 survived out of 6. The assay is classed as functional, Mus musculus.
Assay [19] is described as follows: Antileukemic activity against Murine P388 lymphocytic leukemia, body weight difference of the test animals compared to control group B animals at a dose of 50 mg/kg. The assay is classed as functional, Mus musculus. The arrangement: unit not given here. A digest of the protocol:
as §1

For assay [20], the system named is P388. Kind of assay: Log cell population relative to cell population at the beginning of treatment compared to control group Bat a dose of 50 mg/kg. The class given is functional, Mus musculus.
Assay [21] is described as follows: Antileukemic activity against Murine P388 lymphocytic leukemia, body weight difference of the test animals compared to control group B animals at a dose of 100 mg/kg. The assay is classed as functional, Mus musculus. On the set-up: unit not given here. A digest of the protocol: as §1
Assay [22] has as its system P388. Kind of assay: Log cell population relative to cell population at the beginning of treatment compared to control group B at a dose of 12.5 mg/kg. The assay is classed as functional, Mus musculus.
The subject of assay [23] is P388. Nature of the assay: Log cell population relative to cell population at the beginning of treatment compared to control group B at a dose of 25 mg/kg. The class given is functional, Mus musculus.
The nature of assay [24]: Toxicity day survivors expressed as number of animals that survived to day five/ number of test animals under control group B at a dose of 50 mg/kg; 5 survived out of 6. The class given is functional, Mus musculus.
A short description of assay [25]: Percent increase in life span of test animals compared to untreated tumor-bearing control group B animals at a dose of 25 mg/kg. The class given is functional. To be noted: Mus musculus.
Assay [26] can be described thus: Percent increase in life span of test animals compared to untreated tumor-bearing control group B animals at a dose of 12.5 mg/kg. The assay is classed as functional. To be noted: Mus musculus.
Assay [27] in a line: Antileukemic activity against Murine P388 lymphocytic leukemia, body weight difference of the test animals compared to control group B animals at a dose of 25 mg/kg. The class given is functional, Mus musculus. On the set-up: unit not given here. A digest of the protocol: as §1
Assay [28] is described as follows: Toxicity day survivors expressed as number of animals that survived to day five/ number of test animals under control group B at a dose of 25 mg/kg; 5 survived out of 6. The assay is classed as functional, Mus musculus.
Assay [29] is described as follows: Antileukemic activity against Murine P388 lymphocytic leukemia, body weight difference of the test animals compared to control group B animals at a dose of 12.5 mg/kg. The assay is classed as functional, Mus musculus. The arrangement: unit not given here. A digest of the protocol: as §1
Assay [30] can be described thus: Percent increase in life span of test animals compared to untreated tumor-bearing control group B animals at a dose of 50 mg/kg. The class given is functional. To be noted: Mus musculus.

As for `CC(C)NC(=O)OCc1c(COC(=O)NC(C)C)c(-c2ccc(Cl)c(Cl)c2)n2c1C[S+]([O-])C2` (centres undefined), the TDS in assay [1] came to 6; in assay [3] it was 6; in assay [7], 3; in [9], 6; in assay [11] it was 6. For the same compound, the BWD in assay [2] was -1.9; in assay [4] it was -3.4; in assay [5] it was -2.9; in [8] it was -3.1; in assay [10] it was -0.9. Besides, the ILS at 200 mg/kg in assay [6] was -11%.
Turning to `Cc1c(COC(=O)NC(C)C)c(COC(=O)NC(C)C)c2n1C[S+]([O-])C2` (centres undefined), the ILS at 50 mg/kg in assay [12] was 26%. The TDS in [1] came out at 6; in assay [3] it was 6; in [7], 3; in assay [9] it was 6. Further, the BWD was -0.6 in [2], -4.5 in assay [4], -0.1 in assay [5] and -2.6 in assay [8]. In addition, the KE in the assay on P388 [13] is listed as -0.08; in the assay on P388 [14], -0.69; with P388 [15], 3.94. Further, the ILS at 100 mg/kg in assay [16] came to 32%. Also, the ILS at 200 mg/kg in [6] stood at 76%.
`CC(C)NC(=O)OCc1cn2c(c1COC(=O)NC(C)C)CCC2`: the TDS in [17] was determined as 5; in assay [18], 1; in [24], 5; in [28], 5. Besides, the BWD is on record as -4.4 in [19], -3.6 in assay [21], -4.5 in assay [27] and -0.9 in assay [29]. For the same compound, the KE was -0.69 in the assay with P388 [20], -1.23 with P388 [22] and -0.46 with P388 [23]. The ILS at 25 mg/kg in [25] stood at 28%. In addition, in [26], the ILS at 12.5 mg/kg was determined as 20%. In addition, the ILS at 50 mg/kg in [30] turned out to be 26%.

Values taken from ChEMBL document CHEMBL1123648, “Synthesis, chemical reactivity, and antileukemic activity of 5-substituted 6,7-bis(hydroxymethyl)pyrrolo[1,2-c]thiazole biscarbamates and the corresponding sulfoxides and sulfones” (1987).
